Test results taken from ChEMBL document CHEMBL2346629, “Discovery and characterization of novel allosteric FAK inhibitors” (Eur J Med Chem, 2013).

How the values were obtained:
[1] = test system: Tyrosine-protein kinase ABL1 (Homo sapiens), P00519 [M351T]; test: Inhibition of ABL1 M351T mutant (unknown origin) using [gamma-33P]ATP assessed as residual activity at 3 uM
In short: (§1)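 Radiometric profiling across 288 kinases (261 wild-type, 27 mutant), run as an outsourced service. Inhibition read out as [gamma-33P]ATP incorporation into substrate.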

[2] = biological target: Calcium/calmodulin-dependent protein kinase type 1 (Homo sapiens) (UniProt Q14012); test: Inhibition of CAMK1a (unknown origin) using [gamma-33P]ATP assessed as residual activity at 3 uM; in short: as §1
Calcium/calmodulin-dependent protein kinase type 1 (Homo sapiens), sequence (Q14012 whole entry, looked up): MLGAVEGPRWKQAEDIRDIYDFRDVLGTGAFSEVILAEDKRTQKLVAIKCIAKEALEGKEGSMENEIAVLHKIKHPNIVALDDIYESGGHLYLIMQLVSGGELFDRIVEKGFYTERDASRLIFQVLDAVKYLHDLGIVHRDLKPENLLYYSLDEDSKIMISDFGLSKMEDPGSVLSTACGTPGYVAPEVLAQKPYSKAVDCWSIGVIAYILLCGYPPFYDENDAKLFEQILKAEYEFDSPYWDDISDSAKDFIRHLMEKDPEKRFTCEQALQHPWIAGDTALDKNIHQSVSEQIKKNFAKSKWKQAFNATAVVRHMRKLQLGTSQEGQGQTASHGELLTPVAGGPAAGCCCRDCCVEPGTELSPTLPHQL

[3] = biological target: Serine/threonine-protein kinase STK11 (Homo sapiens) (UniProt Q15831); test: Inhibition of LKB1 (unknown origin) using [gamma-33P]ATP assessed as residual activity at 3 uM
Serine/threonine-protein kinase STK11 (Homo sapiens), sequence (Q15831 whole entry): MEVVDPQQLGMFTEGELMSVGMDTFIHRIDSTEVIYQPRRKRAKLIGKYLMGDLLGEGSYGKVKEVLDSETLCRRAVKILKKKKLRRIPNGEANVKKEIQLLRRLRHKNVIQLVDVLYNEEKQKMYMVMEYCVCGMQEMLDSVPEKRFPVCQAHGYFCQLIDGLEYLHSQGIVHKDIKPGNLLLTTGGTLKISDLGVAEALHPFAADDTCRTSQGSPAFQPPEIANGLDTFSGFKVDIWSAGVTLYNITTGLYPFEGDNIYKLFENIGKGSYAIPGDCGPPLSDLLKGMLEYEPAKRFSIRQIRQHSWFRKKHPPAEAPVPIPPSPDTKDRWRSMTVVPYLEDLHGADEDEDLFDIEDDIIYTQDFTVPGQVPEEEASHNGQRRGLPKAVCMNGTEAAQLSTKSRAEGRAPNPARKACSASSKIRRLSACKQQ
In short: (§2)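 Radiometric kinase profiling service covering 288 kinases (261 wild-type, 27 mutant). Inhibition was read as incorporation from [γ-³³P]ATP.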

[4] = biological target: Vascular endothelial growth factor receptor 1 (Homo sapiens) (UniProt P17948); test: Inhibition of FLT1 (unknown origin) using [gamma-33P]ATP assessed as residual activity at 3 uM
In short: (§3)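 Reaction Biology HotSpot radiometric profiling panel of 288 kinases (261 wild-type, 27 mutant). Kinase activity was read out by incorporation of [γ-33P]ATP.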

[5] = biological target: Serine/threonine-protein kinase BRSK1 (Homo sapiens) (UniProt Q8TDC3); test: Inhibition of BRSK1 (unknown origin) using [gamma-33P]ATP assessed as residual activity at 3 uM; in short: as §1
[6] = biological target: Serine/threonine-protein kinase PAK 2 (Homo sapiens) (UniProt Q13177); test: Inhibition of PAK2 (unknown origin) using [gamma-33P]ATP assessed as residual activity at 3 uM
[7] = biological target: Receptor tyrosine-protein kinase erbB-4 (Homo sapiens) (UniProt Q15303); test: Inhibition of ErbB4 (unknown origin) using [gamma-33P]ATP assessed as residual activity at 3 uM; in short: as §3
[8] = biological target: Cyclin-dependent kinase 1/cyclin B1 (Homo sapiens) (UniProt P06493+P14635); test: Inhibition of CDK1/cyclinB (unknown origin) using [gamma-33P]ATP assessed as residual activity at 3 uM; format: protein-complex assay; in short: as §1
[9] = biological target: Discoidin domain-containing receptor 2 (Homo sapiens) (UniProt Q16832); test: Inhibition of DDR2 (unknown origin) using [gamma-33P]ATP assessed as residual activity at 3 uM; in short: as §3
[10] = test system: Epidermal growth factor receptor (Homo sapiens), P00533 [L858R]; test: Inhibition of EGFR L858R mutant (unknown origin) using [gamma-33P]ATP assessed as residual activity at 3 uM; format: protein assay; in short: as §3
[11] = biological target: Protein kinase C theta type (Homo sapiens) (UniProt Q04759); test: Inhibition of PKCtheta (unknown origin) using [gamma-33P]ATP assessed as residual activity at 3 uM
Protein kinase C theta type (Homo sapiens), sequence (Q04759 whole entry, looked up): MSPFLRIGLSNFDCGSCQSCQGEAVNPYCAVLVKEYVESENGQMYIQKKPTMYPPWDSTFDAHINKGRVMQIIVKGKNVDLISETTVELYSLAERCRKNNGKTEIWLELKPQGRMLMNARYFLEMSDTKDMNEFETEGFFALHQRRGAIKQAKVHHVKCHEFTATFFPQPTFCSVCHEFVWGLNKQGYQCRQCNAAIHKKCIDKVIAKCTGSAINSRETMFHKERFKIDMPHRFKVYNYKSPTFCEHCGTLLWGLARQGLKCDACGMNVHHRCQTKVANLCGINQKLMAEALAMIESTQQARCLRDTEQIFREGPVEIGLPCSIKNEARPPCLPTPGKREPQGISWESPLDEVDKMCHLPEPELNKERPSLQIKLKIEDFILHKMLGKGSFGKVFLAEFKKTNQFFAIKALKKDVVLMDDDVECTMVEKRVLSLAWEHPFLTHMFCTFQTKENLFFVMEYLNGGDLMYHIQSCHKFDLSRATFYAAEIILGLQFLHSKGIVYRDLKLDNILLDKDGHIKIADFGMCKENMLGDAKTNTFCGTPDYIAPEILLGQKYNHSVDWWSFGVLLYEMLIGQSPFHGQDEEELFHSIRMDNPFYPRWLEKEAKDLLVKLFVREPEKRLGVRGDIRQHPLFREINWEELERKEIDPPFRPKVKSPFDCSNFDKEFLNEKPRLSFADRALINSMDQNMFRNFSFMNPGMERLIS

[12] = test system: Serine/threonine-protein kinase Chk2 (Homo sapiens), O96017 [I157T]; test: Inhibition of CHK2 I157T mutant (unknown origin) using [gamma-33P]ATP assessed as residual activity at 3 uM
[13] = biological target: Myotonin-protein kinase (Homo sapiens) (UniProt Q09013); test: Inhibition of DMPK (unknown origin) using [gamma-33P]ATP assessed as residual activity at 3 uM; in short: as §3
Myotonin-protein kinase (Homo sapiens), sequence (Q09013 whole entry): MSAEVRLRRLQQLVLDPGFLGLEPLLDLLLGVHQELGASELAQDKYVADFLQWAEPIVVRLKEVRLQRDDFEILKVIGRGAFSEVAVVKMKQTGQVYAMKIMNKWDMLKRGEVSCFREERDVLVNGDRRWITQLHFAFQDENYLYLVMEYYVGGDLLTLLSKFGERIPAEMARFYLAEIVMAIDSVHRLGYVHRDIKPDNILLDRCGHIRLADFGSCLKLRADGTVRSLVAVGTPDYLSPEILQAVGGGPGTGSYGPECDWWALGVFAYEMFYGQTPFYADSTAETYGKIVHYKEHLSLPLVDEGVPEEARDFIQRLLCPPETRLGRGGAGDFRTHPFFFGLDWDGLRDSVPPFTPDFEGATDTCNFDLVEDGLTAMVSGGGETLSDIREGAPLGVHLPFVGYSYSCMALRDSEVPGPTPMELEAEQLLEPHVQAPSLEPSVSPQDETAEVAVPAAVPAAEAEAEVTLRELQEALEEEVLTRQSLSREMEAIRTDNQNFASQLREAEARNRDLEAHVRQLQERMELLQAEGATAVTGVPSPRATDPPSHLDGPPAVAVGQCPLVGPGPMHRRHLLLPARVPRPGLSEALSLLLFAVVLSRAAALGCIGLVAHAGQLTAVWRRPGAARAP

[14] = biological target: MAP kinase-activated protein kinase 2 (Homo sapiens) (UniProt P49137); test: Inhibition of MAPKAPK2 (unknown origin) using [gamma-33P]ATP assessed as residual activity at 3 uM; in short: as §2
MAP kinase-activated protein kinase 2 (Homo sapiens), sequence (P49137 whole entry, looked up): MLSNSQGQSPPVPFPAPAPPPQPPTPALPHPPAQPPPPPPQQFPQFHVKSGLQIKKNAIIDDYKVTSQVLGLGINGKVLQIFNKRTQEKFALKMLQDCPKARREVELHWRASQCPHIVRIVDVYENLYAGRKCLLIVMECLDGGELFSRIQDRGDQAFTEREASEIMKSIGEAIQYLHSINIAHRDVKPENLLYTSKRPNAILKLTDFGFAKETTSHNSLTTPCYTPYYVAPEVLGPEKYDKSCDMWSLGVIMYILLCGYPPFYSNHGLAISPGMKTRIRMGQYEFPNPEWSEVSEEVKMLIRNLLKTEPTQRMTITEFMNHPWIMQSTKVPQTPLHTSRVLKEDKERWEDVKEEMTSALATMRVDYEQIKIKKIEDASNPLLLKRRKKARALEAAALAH

[15] = biological target: Macrophage colony-stimulating factor 1 receptor (Homo sapiens) (UniProt P07333); test: Inhibition of FMS (unknown origin) using [gamma-33P]ATP assessed as residual activity at 3 uM; in short: as §2
[16] = biological target: Serine/threonine-protein kinase PAK 1 (Homo sapiens) (UniProt Q13153); test: Inhibition of PAK1 (unknown origin) using [gamma-33P]ATP assessed as residual activity at 3 uM
[17] = biological target: Proto-oncogene tyrosine-protein kinase Src (Homo sapiens) (UniProt P12931); test: Inhibition of c-Src (unknown origin) using [gamma-33P]ATP assessed as residual activity at 3 uM
[18] = biological target: Protein kinase C alpha type (Homo sapiens) (UniProt P17252); test: Inhibition of PKCa (unknown origin) using [gamma-33P]ATP assessed as residual activity at 3 uM
[19] = biological target: Tyrosine-protein kinase receptor TYRO3 (Homo sapiens) (UniProt Q06418); test: Inhibition of TYRO3 (unknown origin) using [gamma-33P]ATP assessed as residual activity at 3 uM
[20] = biological target: cAMP-dependent protein kinase catalytic subunit PRKX (Homo sapiens) (UniProt P51817); test: Inhibition of PRKX (unknown origin) using [gamma-33P]ATP assessed as residual activity at 3 uM
[21] = biological target: Serine/threonine-protein kinase SIK2 (Homo sapiens) (UniProt Q9H0K1); test: Inhibition of SIK2 (unknown origin) using [gamma-33P]ATP assessed as residual activity at 3 uM
Serine/threonine-protein kinase SIK2 (Homo sapiens), sequence (Q9H0K1 whole entry, looked up): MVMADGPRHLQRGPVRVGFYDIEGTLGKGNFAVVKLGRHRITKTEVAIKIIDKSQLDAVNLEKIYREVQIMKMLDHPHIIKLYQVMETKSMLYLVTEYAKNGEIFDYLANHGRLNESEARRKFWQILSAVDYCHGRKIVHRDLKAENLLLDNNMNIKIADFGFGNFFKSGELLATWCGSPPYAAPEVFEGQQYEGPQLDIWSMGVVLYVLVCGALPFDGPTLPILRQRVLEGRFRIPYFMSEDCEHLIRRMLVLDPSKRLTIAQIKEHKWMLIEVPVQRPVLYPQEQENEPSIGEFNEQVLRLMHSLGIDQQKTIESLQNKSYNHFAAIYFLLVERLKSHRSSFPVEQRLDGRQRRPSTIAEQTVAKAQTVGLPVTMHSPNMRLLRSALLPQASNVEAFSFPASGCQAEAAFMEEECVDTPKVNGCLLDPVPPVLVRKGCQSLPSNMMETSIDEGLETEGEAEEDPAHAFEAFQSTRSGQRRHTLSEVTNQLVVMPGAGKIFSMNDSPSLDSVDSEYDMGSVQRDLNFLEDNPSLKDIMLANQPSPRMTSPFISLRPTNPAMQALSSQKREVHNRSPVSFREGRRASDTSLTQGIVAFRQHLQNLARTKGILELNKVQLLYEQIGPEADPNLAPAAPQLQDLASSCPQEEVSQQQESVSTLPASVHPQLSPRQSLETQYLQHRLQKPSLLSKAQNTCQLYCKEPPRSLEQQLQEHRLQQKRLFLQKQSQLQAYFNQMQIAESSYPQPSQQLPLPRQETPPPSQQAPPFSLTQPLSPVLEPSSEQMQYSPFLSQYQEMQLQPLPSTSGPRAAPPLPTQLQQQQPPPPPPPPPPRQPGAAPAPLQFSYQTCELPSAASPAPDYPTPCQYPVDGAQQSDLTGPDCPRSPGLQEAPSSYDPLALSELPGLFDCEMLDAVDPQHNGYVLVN

[22] = biological target: Platelet-derived growth factor receptor alpha (Homo sapiens) (UniProt P16234); test: Inhibition of PDGFRa (unknown origin) using [gamma-33P]ATP assessed as residual activity at 3 uM
[23] = test system: Fibroblast growth factor receptor 2 (Homo sapiens), P21802 [N549H]; test: Inhibition of FGFR2 N549H mutant (unknown origin) using [gamma-33P]ATP assessed as residual activity at 3 uM; in short: as §3
Fibroblast growth factor receptor 2 (Homo sapiens), P21802 [N549H], sequence (P21802 whole entry N549H): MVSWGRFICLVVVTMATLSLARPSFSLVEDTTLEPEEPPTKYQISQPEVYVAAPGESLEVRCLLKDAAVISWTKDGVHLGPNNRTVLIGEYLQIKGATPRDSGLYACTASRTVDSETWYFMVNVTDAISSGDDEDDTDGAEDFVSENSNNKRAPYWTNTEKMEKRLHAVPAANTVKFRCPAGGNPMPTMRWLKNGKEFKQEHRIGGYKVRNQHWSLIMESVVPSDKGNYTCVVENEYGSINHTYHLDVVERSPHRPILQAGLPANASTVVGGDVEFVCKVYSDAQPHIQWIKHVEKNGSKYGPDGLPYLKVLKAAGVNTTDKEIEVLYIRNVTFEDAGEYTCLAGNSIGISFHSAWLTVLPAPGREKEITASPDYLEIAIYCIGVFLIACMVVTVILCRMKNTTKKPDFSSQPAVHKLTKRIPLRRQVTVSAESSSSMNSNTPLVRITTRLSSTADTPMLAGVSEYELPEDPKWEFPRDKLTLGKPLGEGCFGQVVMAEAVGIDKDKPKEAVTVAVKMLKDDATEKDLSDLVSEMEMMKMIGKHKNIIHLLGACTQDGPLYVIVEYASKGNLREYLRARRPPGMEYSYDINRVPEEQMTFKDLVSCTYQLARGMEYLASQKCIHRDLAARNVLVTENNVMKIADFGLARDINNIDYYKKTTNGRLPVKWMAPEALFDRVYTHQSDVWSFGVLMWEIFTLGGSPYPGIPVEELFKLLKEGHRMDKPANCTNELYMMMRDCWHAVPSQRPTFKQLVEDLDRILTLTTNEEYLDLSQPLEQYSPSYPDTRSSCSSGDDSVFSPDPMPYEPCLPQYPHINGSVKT

[24] = biological target: Insulin receptor (Homo sapiens) (UniProt P06213); test: Inhibition of IR (unknown origin) using [gamma-33P]ATP assessed as residual activity at 3 uM; in short: as §2
[25] = biological target: Aurora kinase A (Homo sapiens) (UniProt O14965); test: Inhibition of Aurora A (unknown origin) using [gamma-33P]ATP assessed as residual activity at 3 uM; in short: as §1
[26] = biological target: G protein-coupled receptor kinase 3 (Homo sapiens) (UniProt P35626); test: Inhibition of GRK3 (unknown origin) using [gamma-33P]ATP assessed as residual activity at 3 uM; in short: as §2
[27] = biological target: Death-associated protein kinase 3 (Homo sapiens) (UniProt O43293); test: Inhibition of ZIPK (unknown origin) using [gamma-33P]ATP assessed as residual activity at 3 uM
[28] = test system: Mast/stem cell growth factor receptor Kit (Homo sapiens), P10721 [V560G]; test: Inhibition of c-Kit V560G mutant (unknown origin) using [gamma-33P]ATP assessed as residual activity at 3 uM
[29] = biological target: SRSF protein kinase 1 (Homo sapiens) (UniProt Q96SB4); test: Inhibition of SRPK1 (unknown origin) using [gamma-33P]ATP assessed as residual activity at 3 uM
[30] = biological target: Calcium/calmodulin-dependent protein kinase type 1D (Homo sapiens) (UniProt Q8IU85); test: Inhibition of CAMK1d (unknown origin) using [gamma-33P]ATP assessed as residual activity at 3 uM; in short: as §1
Calcium/calmodulin-dependent protein kinase type 1D (Homo sapiens), sequence (Q8IU85 whole entry, looked up): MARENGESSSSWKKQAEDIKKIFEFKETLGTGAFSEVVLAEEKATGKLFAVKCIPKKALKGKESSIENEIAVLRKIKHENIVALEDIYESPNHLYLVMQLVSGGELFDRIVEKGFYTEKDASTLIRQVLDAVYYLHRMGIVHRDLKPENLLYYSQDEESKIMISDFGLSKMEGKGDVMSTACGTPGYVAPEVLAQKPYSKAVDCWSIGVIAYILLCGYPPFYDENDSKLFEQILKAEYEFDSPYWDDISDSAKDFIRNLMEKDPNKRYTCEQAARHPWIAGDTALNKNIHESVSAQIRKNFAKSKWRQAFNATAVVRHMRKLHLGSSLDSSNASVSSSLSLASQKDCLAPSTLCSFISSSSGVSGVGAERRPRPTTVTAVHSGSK

[31] = biological target: Serine/threonine-protein kinase pim-1 (Homo sapiens) (UniProt P11309); test: Inhibition of PIM1 (unknown origin) using [gamma-33P]ATP assessed as residual activity at 3 uM
Serine/threonine-protein kinase pim-1 (Homo sapiens), sequence (P11309 whole entry, looked up): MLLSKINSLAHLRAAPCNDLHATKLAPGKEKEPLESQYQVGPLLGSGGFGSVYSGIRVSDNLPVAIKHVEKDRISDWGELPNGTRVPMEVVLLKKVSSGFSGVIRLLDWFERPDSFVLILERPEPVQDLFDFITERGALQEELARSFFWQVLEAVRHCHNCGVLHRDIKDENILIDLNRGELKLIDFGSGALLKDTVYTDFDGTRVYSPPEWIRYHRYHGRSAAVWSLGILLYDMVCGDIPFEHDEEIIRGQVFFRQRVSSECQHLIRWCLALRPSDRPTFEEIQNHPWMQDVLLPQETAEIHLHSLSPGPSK

[32] = biological target: Homeodomain-interacting protein kinase 4 (Homo sapiens) (UniProt Q8NE63); test: Inhibition of HIPK4 (unknown origin) using [gamma-33P]ATP assessed as residual activity at 3 uM; in short: as §2

SMILES: CCc1ccc(-c2ccc3c(c2)-c2[nH]ncc2S(=O)(=O)N3C)cc1
- Activity [1]: 66%
- Activity [2]: 91%
- Activity [3]: 98%
- Activity [4]: 89%
- Activity [5]: 93%
- Activity [6]: 94%
- Activity [7]: 90%
- Activity [8]: 83%
- Activity [9]: 96%
- Activity [10]: 95%
- Activity [11]: 98%
- Activity [12]: 61%
- Activity [13]: 103%
- Activity [14]: 97%
- Activity [15]: 96%
- Activity [16]: 80%
- Activity [17]: 58%
- Activity [18]: 86%
- Activity [19]: 94%
- Activity [20]: 93%
- Activity [21]: 103%
- Activity [22]: 87%
- Activity [23]: 102%
- Activity [24]: 94%
- Activity [25]: 90%
- Activity [26]: 93%
- Activity [27]: 97%
- Activity [28]: 72%
- Activity [29]: 90%
- Activity [30]: 85%
- Activity [31]: 96%
- Activity [32]: 91%
